Results pooled from the literature.
Lines come from different studies, so protocols differ.
Target: Dual specificity protein kinase CLK3 (CLK3, Homo sapiens, UniProt P49761)
Method: competition with immobilised ligand

SMILES | assay | conditions | remaining binding [%]
CNC(=O)[C@@H]1CC[C@@H](n2c(-c3ccc4cnccc4c3)nc3ccc(C(=O)NCc4cccc(C(N)=O)c4)cc32)C1 | binding | 1 µM | 100
O=C(NCC1CCOCC1)c1n[nH]cc1NC(=O)c1c(F)cccc1F | binding | 1 µM | 64
O=C(NCCCN1CCOCC1)c1ccc(Nc2ncc(Cl)c(-c3ccc(Cl)s3)n2)cc1 | binding | 1 µM | 37
C[C@@H](c1ccc(-n2cnc3c(N)ncnc32)cc1)N1CCc2nn(C)c(Cc3ccccc3)c2C1=O | binding | 0.1 µM | 71
O=C(NCCCN1CCOCC1)c1ccc(Nc2nccc(-c3cc4ccccc4s3)n2)cc1 | binding | 1 µM | 84
O=S(=O)(NC1CCC(c2cc(F)ccc2F)(S(=O)(=O)c2ccc(Cl)cc2)CC1)C(F)(F)F (centres unmarked) | cell-free assay | 1 µM | 86
COc1cnc(Nc2cccc(S(N)(=O)=O)c2)nc1N1CCN(c2ccccc2)CC1 | binding | 1 µM | 97
CS(=O)(=O)c1cc(C2(NC(=O)c3cncc4c3cnn4-c3ccc(F)cc3)CC2)ccn1 | cell-free assay | 1 µM | 86
COc1cc(Nc2nccc(-c3cnn4nc(OC)ccc34)n2)cc(C(F)(F)F)c1 | binding | 1 µM | 92
O=C(c1ccc(Nc2ncc(Cl)c(-c3cc4ccccc4s3)n2)cc1)N1CCC(N2CCCC2)CC1 | binding | 1 µM | 7.4
O=C(NCCCC1CCCCC1)c1ccc(CNC(=O)c2cnn(-c3ccccc3)c2C(F)(F)F)cc1 | cell-free assay | 0.1 µM | 100
Nc1ncc2c(n1)-c1c([nH]c3ccc(C#CC4CC4)cc13)CCCC2 | binding | 1 µM | 96
c1cncc(-c2cccc(Nc3nccc(NC4CCCCC4)n3)c2)c1 | binding | 10 µM | 57
O=C1CCc2cc(Nc3cc(OC4CCOCC4)c([N+](=O)[O-])cc3Cl)ccc2N1 | cell-free assay | 1 µM | 100
